Experiment [1] is filed under the species Mus musculus. Put plainly: Central nervous system depressant activity. It counts as functional. Put shortly: (§1)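 Male albino Webster mice, 20–26 g, groups of five, given ip doses of 250, 125, 63 mg/kg and lower until no effect was seen. Doses were calculated as active component and given in 0.9% saline or 100% propylene glycol. Observers scored motor activity, ataxia, depression, reflexes, posture, muscle tone and responses to noise, touch, restraint and transfer over 15–60 min. Survivors were held 24 h for a provisional acute toxicity level.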

The next experiment concerns Rattus norvegicus. Put plainly: Evaluated for anticonvulsant activity to protect all rats tested, when administered subcutaneously. Format: functional.
The test system of experiment [2] is Mus musculus. Put plainly: Compound was evaluated for the inhibition of Locomotion-Screen falloff test, at dose (mg/Kg) = 30; 31-59%. Format: functional. In a few lines: (§2)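 Unfasted male Swiss–Webster mice, 20–30 g, nine per dose in three groups of three, received 10, 30 or 100 mg/kg ip as parent compound in 0.2% methocel, 1 h before testing; controls got methocel. Screen test: percent of mice falling from a screen inverted 180° during 60 s. Then locomotion was read by actophotometer over 1 h as percent inhibition versus vehicle. Graded bands: 60–100% = A.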

For experiment [3], the system named is Mus musculus. The experiment can be described thus: Compound was evaluated for the inhibition of Locomotion-Screen falloff test, at dose (mg/Kg) = 10; 0-30%. It counts as functional. Put shortly:
as §2

For experiment [4], the system named is Mus musculus. The experiment can be described thus: Compound was evaluated for the inhibition of Locomotion-Screen falloff test, at dose (mg/Kg) = 100; 31-59%. It counts as functional. Put shortly:
as §2

Experiment [5] deals with Mus musculus. Put plainly: Compound was evaluated for the inhibition of Locomotion-Screen falloff test, at dose (mg/Kg) = 30; 0-30%. It counts as functional. Put shortly: as §2
Experiment [6] deals with Mus musculus. The experiment can be described thus: Compound was evaluated for the inhibition of Locomotion-Screen falloff test, at dose (mg/Kg) = 100; 60-100%. It counts as functional. Put shortly:
as §2

Experiment [7] deals with Mus musculus. The experiment can be described thus: Compound was evaluated for the inhibition of Locomotion-Screen falloff test, at dose (mg/Kg) = 10; 31-59%. Format: functional. Put shortly: as §2
For experiment [8], the system named is Mus musculus. Put plainly: Compound was evaluated for the inhibition of Locomotion-Screen falloff test, at dose (mg/Kg) = 30; 60-100%. Format: functional. Put shortly: as §2
The subject of experiment [9] is Mus musculus. The experiment can be described thus: Compound was evaluated for the inhibition of Locomotion-Screen falloff test by ip route. It counts as functional. Put shortly:
as §2

Experiment [10] has as its system Mus musculus. The experiment can be described thus: Compound was evaluated for the inhibition of Locomotion-Screen falloff test, at dose (mg/Kg) = 10; 60-100%. It counts as functional. In a few lines:
as §2

The test system of experiment [11] is Mus musculus. Put plainly: Compound was evaluated for central nervous system depressant activity at 250 mg/kg; c=Quiet at 250 mg/kg. Format: functional, organism-based. Put shortly: as §1
The test system of experiment [12] is Mus musculus. The experiment can be described thus: Compound was evaluated for the inhibition of Locomotion-Screen falloff test, at dose (mg/Kg) = 10. It counts as functional. Put shortly:
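Swiss-Webster male mice (20–30 g, unfasted), 9 per dose in three groups of three; 10 mg/kg ip in 0.2% methocel, dosed as parent compound, 1 h before testing; methocel-injected controls. Inverted wire screen (180° rotation, 60 s) scored as percent falling off. Then actophotometer counts over 1 h give percent inhibition versus vehicle; graded A = 60–100%.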

In general, Inhibition refers to the drop in the measured response relative to a control, in per cent. A high value points to strong suppression. By ED50 is commonly meant the dose that gives a 50% effect, or the effect in half of the subjects. Higher therefore signals weaker potency.

As to `CCCn1nc(C)c(C(=O)c2cccs2)c1N`, the results for the Activity in the experiment listed under Mus musculus [1] and with Rattus norvegicus were 250 mg/kg and 125 mg/kg, respectively.
Consider `COc1ccccc1C(=O)c1c(C)nn(C)c1N`, for which the figures for the Activity in the experiment filed under Mus musculus [1] and with Rattus norvegicus were 32 mg/kg and 125 mg/kg, respectively. Further, the Inhibition with Mus musculus [2] was found to be 31%; in the experiment on Mus musculus [3], 0%; in the experiment on Mus musculus [4] it was 31%.
With `Cc1ccccc1C(=O)c1c(C)nn(C)c1N`, the Activity in the experiment filed under Mus musculus [1] amounted to 32 mg/kg; in the experiment on Rattus norvegicus, 125 mg/kg. For the same compound, the Inhibition worked out at 0% in the experiment with Mus musculus [5], 60% in the experiment with Mus musculus [6] and 31% in the experiment on Mus musculus [7].
With `Cc1nn(C)c(N)c1C(=O)c1cccs1`, the Activity in the experiment filed under Mus musculus [1] came to 8 mg/kg. Moreover, the values for the Inhibition in the experiment on Mus musculus [6], with Mus musculus [3] and with Mus musculus [8] were 60%, 0% and 60%, respectively. Besides, the ED50 in the experiment with Mus musculus [9] worked out at 34.2 mg/kg.
Regarding `COc1cccc(C(=O)c2c(C)nn(C)c2N)c1Cl`, the Activity in the experiment listed under Mus musculus [1] was determined as 32 mg/kg; in the experiment on Rattus norvegicus, 250 mg/kg.
For the compound `CCc1nn(C)c(N)c1C(=O)c1ccccc1F`, the Activity in the experiment listed under Mus musculus [1] was 32 mg/kg; in the experiment on Rattus norvegicus it was 250 mg/kg. Also, the Inhibition in the experiment on Mus musculus [5] was found to be 0%; in the experiment with Mus musculus [3], 0%; in the experiment with Mus musculus [4], 31%.
With `CCc1nn(C)c(N)c1C(=O)c1ccccc1`, the Activity amounted to 16 mg/kg in the experiment listed under Mus musculus [1] and 250 mg/kg in the experiment with Rattus norvegicus. The Inhibition turned out to be 31% with Mus musculus [4], 60% with Mus musculus [8] and 31% with Mus musculus [7].
Turning to `Cc1nn(C)c(N)c1C(=O)c1ccccc1F`, the Activity in the experiment filed under Mus musculus [1] came out at 32 mg/kg; in the experiment with Rattus norvegicus, 250 mg/kg. For the same compound, the Inhibition with Mus musculus [10] and with Mus musculus [8] was 60% each time. The compound also gave a median effective dose (ED50) with Mus musculus [9] of 9.4 mg/kg.
`CCn1nc(C)c(C(=O)c2ccccc2Cl)c1N`: the Activity in the experiment listed under Mus musculus [1] stood at 32 mg/kg; with Rattus norvegicus, 16 mg/kg.
As to `CCCn1nc(C)c(C(=O)c2ccccc2C)c1N`, the figures for the Activity in the experiment filed under Mus musculus [1] and with Rattus norvegicus were 16 mg/kg and 63 mg/kg, respectively.
Compound `CSc1ccc2c(c1)N(CCC1CCCCN1C)c1ccccc1S2` (configuration not stated) [THIORIDAZINE] displayed an Inhibition in the experiment on Mus musculus [10] of 60%. For the same compound, the 50% effect level in the experiment on Mus musculus [9] (ED50) was put at a dose of 2.9 mg/kg.
Take `Cc1nn(C)c(N)c1C(=O)c1ccccc1`: the values for the Activity in the experiment filed under Mus musculus [1] and with Rattus norvegicus were 63 mg/kg and 500 mg/kg, respectively. In addition, the Inhibition in the experiment on Mus musculus [2] was 31%; in the experiment with Mus musculus [6], 60%; with Mus musculus [3], 0%.
The compound `CCCCc1nn(C)c(N)c1C(=O)c1ccccc1Cl` returned an Activity in the experiment with Rattus norvegicus of 125 mg/kg.
Turning to `Cc1nn(C)c(N)c1C(=O)c1ccc(Cl)cc1`, the Activity in the experiment listed under Mus musculus [1] and in the experiment with Rattus norvegicus was 125 mg/kg in each case. For the same compound, the Inhibition was 0% with Mus musculus [5], 60% in the experiment on Mus musculus [6] and 0% in the experiment with Mus musculus [3].
As for `CCCn1nc(C)c(C(=O)c2ccccc2Cl)c1N`, the Activity in the experiment listed under Mus musculus [1] was 8 mg/kg; in the experiment with Rattus norvegicus, 32 mg/kg.
For `CCCn1nc(C)c(C(=O)c2cccc(OC)c2Cl)c1N` the same measures were 16 mg/kg and 63 mg/kg.
Consider `CC(C)c1nn(C)c(N)c1C(=O)c1ccccc1Cl`, for which the Activity in the experiment filed under Mus musculus [1] was 63 mg/kg.
Consider `CCCn1nc(C)c(C(=O)c2ccccc2Br)c1N`, for which the Activity was 8 mg/kg in the experiment filed under Mus musculus [1] and 32 mg/kg in the experiment on Rattus norvegicus.
With `Cc1nn(C)c(N)c1C(=O)c1ccccc1C(F)(F)F`, the Activity turned out to be 125 mg/kg in the experiment filed under Mus musculus [1] and 250 mg/kg in the experiment on Rattus norvegicus. Further, the figures for the Inhibition in the experiment on Mus musculus [2], in the experiment on Mus musculus [6] and with Mus musculus [3] were 31%, 60% and 0%, respectively.
With `CCCc1nn(C)c(N)c1C(=O)c1ccccc1Cl`, the results for the Activity in the experiment listed under Mus musculus [1] and with Rattus norvegicus were 32 mg/kg and 125 mg/kg, respectively.
For `CCc1nn(C)c(N)c1C(=O)c1cccc(F)c1` the same measures were 63 mg/kg and 500 mg/kg.
Compound `Cn1nc(-c2ccccc2)c(C(=O)c2ccccc2Cl)c1N` registered an Activity in the experiment listed under Mus musculus [1] of 250 mg/kg.
In the case of `Cc1nn(C(C)C)c(N)c1C(=O)c1ccccc1Cl`, the Activity amounted to 63 mg/kg in the experiment filed under Mus musculus [1] and 500 mg/kg with Rattus norvegicus.
For `CCCn1nc(C)c(C(=O)c2ccccc2OC)c1N` the same measures were 16 mg/kg and 125 mg/kg.
For `CCCCn1nc(C)c(C(=O)c2ccccc2Cl)c1N` the same measures were 8 mg/kg and 125 mg/kg.
Compound `Cc1nn(-c2ccccc2)c(N)c1C(=O)c1ccccc1Cl` returned an Activity in the experiment listed under Mus musculus [1] of 250 mg/kg.
For `Cc1nn(C2CCCCC2)c(N)c1C(=O)c1ccccc1Cl`, in the experiment on Mus musculus [11], the Activity result is “Quiet at 250mg/kg”.
Take `CCc1nn(C)c(N)c1C(=O)c1ccccc1Cl`: the Activity was found to be 63 mg/kg in the experiment listed under Mus musculus [1] and 500 mg/kg with Rattus norvegicus.
As for `Cc1nn(C)c(N)c1C(=O)c1cccc(Cl)c1`, the Activity in the experiment listed under Mus musculus [1] is 125 mg/kg; in the experiment with Rattus norvegicus, 63 mg/kg. In addition, the figures for the Inhibition in the experiment on Mus musculus [5], in the experiment with Mus musculus [3] and with Mus musculus [4] were 0%, 0% and 31%, respectively.
As for `CCCn1nc(C)c(C(=O)c2ccc(Cl)cc2)c1N`, the Activity in the experiment listed under Mus musculus [1] was determined as 16 mg/kg; in the experiment with Rattus norvegicus, 32 mg/kg.
As to `CCCCn1nc(C)c(C(=O)c2cccc(Cl)c2)c1N`, the figures for the Activity in the experiment filed under Mus musculus [1] and in the experiment with Rattus norvegicus were 32 mg/kg and 500 mg/kg, respectively.
In the experiment listed under Mus musculus [1], `Cc1nn(C)c(N)c1C(=O)c1ccsc1` yielded an Activity of 16 mg/kg.
In the case of `CCCn1nc(C)c(C(=O)c2ccccc2C(F)(F)F)c1N`, the Activity was 8 mg/kg in the experiment listed under Mus musculus [1] and 63 mg/kg in the experiment with Rattus norvegicus.
`O=c1[nH]c2ccccc2n1C1CCN(CCCC(c2ccc(F)cc2)c2ccc(F)cc2)CC1` [PIMOZIDE] had an ED50 with Mus musculus [12] of 5.9 mg/kg. This compound also registered an Inhibition with Mus musculus [10] of 60%.
For the compound `Cc1nn(C)c(N)c1C(=O)c1ccccc1Cl`, the Activity in the experiment filed under Mus musculus [1] is 63 mg/kg; in the experiment with Rattus norvegicus, 125 mg/kg. Further, the Inhibition with Mus musculus [5] was 0%; with Mus musculus [6], 60%; in the experiment with Mus musculus [3], 0%.
Regarding `Cc1nn(C)c(N)c1C(=O)c1ccccc1Br`, the results for the Activity in the experiment listed under Mus musculus [1] and in the experiment with Rattus norvegicus were 63 mg/kg and 125 mg/kg, respectively. Also, the results for the Inhibition with Mus musculus [5], in the experiment with Mus musculus [4] and with Mus musculus [7] were 0%, 31% and 31%, respectively.
For `Cc1nn(C)c(N)c1C(=O)c1cccc(C(F)(F)F)c1`, the Activity amounted to 4 mg/kg in the experiment listed under Mus musculus [1] and 125 mg/kg in the experiment with Rattus norvegicus. Besides, the Inhibition in the experiment on Mus musculus [5] was 0%; in the experiment with Mus musculus [3], 0%; with Mus musculus [4], 31%.

For the origin of these results see ChEMBL document CHEMBL1122509, “(1,3-Dialkyl-5-amino-1H-pyrazol-4-yl)arylmethanones. A series of novel central nervous system depressants” (1984).
